Measured values: ChEMBL document CHEMBL3826964, “Structure-based design and synthesis of triazole-based macrocyclic inhibitors of norovirus protease: Structural, biochemical, spectroscopic, and antiviral studies” (Eur J Med Chem, 2016)

Columns and labels:
[1] = Cytotoxicity against human HG23 cells after 72 hrs by CytoTox-96 non-radioactive cytotoxicity assay; format: cell-based; details: hg23, 72 h
Norovirus = assay: Antiviral activity against HG23 cells harboring Norovirus replicon assessed as decrease in viral RNA level measured after 48 hrs by qRT-PCR analysis; format: functional, cell-based; details: HG23, 48 h
Summary of the method: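 One-day-old HG23 cells (Norwalk virus replicon-bearing) exposed to 1.0–100 μM compound for 48 h; total RNA extracted and norovirus RNA quantified by qRT-PCR, normalized to β-actin. Percent reduction versus mock-treated cells used to calculate EC50; at least two independent experiments.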

| SMILES | CC50 [1] [µM] | EC50 (Norovirus) [µM] |
| --- | --- | --- |
| O=C[C@@H]1CCC(=O)NCCCn2cc(nn2)C[C@H](NC(=O)OCc2ccccc2)C(=O)N[C@@H](CC2CCCCC2)C(=O)N1 | > 100 | 16.1 |
| CC(C)C[C@@H]1NC(=O)[C@@H](NC(=O)OCc2ccccc2)Cc2cn(nn2)CCCCCCNC(=O)CC[C@@H](C=O)NC1=O | > 100 | 42.1 |
| CC(C)C[C@@H]1NC(=O)[C@@H](NC(=O)OCc2ccccc2)Cc2cn(nn2)CCNC(=O)CC[C@@H](C=O)NC1=O | > 100 | 53.2 |
| CC(C)C[C@@H]1NC(=O)[C@@H](NC(=O)OCc2ccccc2)Cc2cn(nn2)CCCNC(=O)CC[C@@H](C=O)NC1=O | > 100 | 81.5 |
| O=C[C@@H]1CCC(=O)NCCn2cc(nn2)C[C@H](NC(=O)OCc2ccccc2)C(=O)N[C@@H](CC2CCCCC2)C(=O)N1 | > 100 | 25.5 |
| CC(C)C[C@@H]1NC(=O)[C@@H](NC(=O)OCc2ccccc2)Cc2cn(nn2)CCCCNC(=O)CC[C@@H](C=O)NC1=O | > 100 | 46.3 |
| CC(C)C[C@@H]1NC(=O)[C@@H](NC(=O)OCc2ccccc2)Cc2cn(nn2)CCCCCNC(=O)CC[C@@H](C=O)NC1=O | > 100 | 6.2 |
| O=C[C@@H]1CCC(=O)NCCCCn2cc(nn2)C[C@H](NC(=O)OCc2ccccc2)C(=O)N[C@@H](CC2CCCCC2)C(=O)N1 | > 100 | 30.5 |
| O=C[C@@H]1CCC(=O)NCCCCCn2cc(nn2)C[C@H](NC(=O)OCc2ccccc2)C(=O)N[C@@H](CC2CCCCC2)C(=O)N1 | > 100 | 3.8 |
| O=C[C@@H]1CCC(=O)NCCCCCCn2cc(nn2)C[C@H](NC(=O)OCc2ccccc2)C(=O)N[C@@H](Cc2ccccc2)C(=O)N1 | > 100 | 29.5 |
| O=C[C@@H]1CCC(=O)NCCCCCCn2cc(nn2)C[C@H](NC(=O)OCc2ccccc2)C(=O)N[C@@H](CC2CCCCC2)C(=O)N1 | > 100 | 88.3 |
| CC(C)C[C@@H]1NC(=O)[C@@H](NC(=O)OCc2ccccc2)CCCn2cc(nn2)CNC(=O)CC[C@@H](C=O)NC1=O | – | 8.5 |
